Source: PubChem BioAssay (several laboratories)
Sampled rows, rich in hits. Any-hit rate of the full collection: about 2.9%.
CaV13 FRET inh = Primary screen for inhibitors of IQ motif and Ca2+-dependent inactivation inhibitor domain binding in CACNA1D, Förster resonance energy transfer in living cells, …. HEK cells, CFP/YFP FRET ICDI-IQ, plate reader, 10 min; percent FRET-ratio fall versus neutral wells. inhibition, % at 12.3 µM. 340,000 tested, 0.098% active. AID 743397;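 active = mean replicate inhibition of at least 30% and at least 1% of replicates passing that level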;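 also: 0% = median of the neutral control wells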
NRP1-CendR mod = alters CendR peptide binding to human NRP-1. O14786. FAM-RPARPAR peptide binding to NRP-1, fluorescence polarization. inhibition, % at 25 µM. 360,000 tested, 0.85% active;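 active = inhibition or corrected inhibition above about 18%, plus a signal ratio from 0.5 to 1.5, limit read from the data, passing the limit was not always enough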
Target sequence (O14786 whole entry, looked up): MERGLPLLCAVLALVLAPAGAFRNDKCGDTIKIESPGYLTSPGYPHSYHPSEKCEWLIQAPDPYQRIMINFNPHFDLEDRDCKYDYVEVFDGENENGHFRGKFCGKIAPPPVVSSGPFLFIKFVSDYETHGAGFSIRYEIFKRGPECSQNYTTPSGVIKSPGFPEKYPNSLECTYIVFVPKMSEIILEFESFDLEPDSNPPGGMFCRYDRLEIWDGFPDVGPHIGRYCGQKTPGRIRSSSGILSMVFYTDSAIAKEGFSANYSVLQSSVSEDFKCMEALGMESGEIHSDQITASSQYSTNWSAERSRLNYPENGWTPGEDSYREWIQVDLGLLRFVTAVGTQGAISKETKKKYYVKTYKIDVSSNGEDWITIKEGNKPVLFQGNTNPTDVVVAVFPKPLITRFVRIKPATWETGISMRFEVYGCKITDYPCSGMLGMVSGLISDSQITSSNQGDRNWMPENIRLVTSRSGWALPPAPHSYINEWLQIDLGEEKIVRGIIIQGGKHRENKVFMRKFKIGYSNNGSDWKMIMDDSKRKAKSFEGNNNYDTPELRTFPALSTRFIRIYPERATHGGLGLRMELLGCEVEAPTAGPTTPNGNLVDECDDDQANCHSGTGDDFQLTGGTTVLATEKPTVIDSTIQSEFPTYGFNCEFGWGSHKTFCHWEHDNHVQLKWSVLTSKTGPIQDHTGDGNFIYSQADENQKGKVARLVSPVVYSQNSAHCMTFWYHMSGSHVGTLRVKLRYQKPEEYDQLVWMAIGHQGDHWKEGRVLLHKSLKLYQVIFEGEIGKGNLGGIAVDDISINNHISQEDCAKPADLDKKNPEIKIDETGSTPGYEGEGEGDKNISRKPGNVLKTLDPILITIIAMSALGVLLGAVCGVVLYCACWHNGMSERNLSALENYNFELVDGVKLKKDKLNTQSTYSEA
Arrestin-AP2 inh = human beta-arrestin and AP2 interaction inhibition. FITC-arrestin peptide / GST-AP2 beads, flow cytometry; AP2 beta2 appendage carries R879A mutation. inhibition, % at 10 µM. 340,000 tested, 0.31% active;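 active = inhibition above a set limit, near 3 SD of compounds lacking own fluorescence, cut at about 54% in these data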;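 also: plate controls were DMSO wells for no effect and 5 µM unlabelled arrestin peptide for full effect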
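System: GST-AP2 R879A bound to glutathione beads, E. coli-expressed. Also added: 50 nM FITC-arrestin peptide. Schedule: compound with beads 12 min RT, then probe 1 h RT. Signal: bead flow cytometry, FITC channel. Read-out basis: percent response.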
ADAM17 inh = ADAM17 inhibition, QFRET primary screen; 370,000 tested, 0.83% active; inhibition, % at 6.95 µM; recombinant ADAM17, EDANS/DABCYL FRET peptide cleavage; P78536; AID 720648;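 active = inhibition above the mean of compounds lying between control limits plus 3 SD, set per campaign, cut at about 8.5% in these data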;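 also: 0% = DMSO-only wells as the low control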
FAS TE block = blocks the thioesterase domain of human fatty acid synthase; P49327; recombinant FAS-TE, OMFH fluorogenic substrate, fluorescence endpoint; inhibition, % at 15 µM; 360,000 tested, 0.67% active; AID 602261;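 active = compounds whose normalised, plate-corrected inhibition of enzyme fluorescence in the single-dose primary screen is 50% or more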;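 also: 0% = DMSO with enzyme and 100% = substrate without enzyme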
ADAM10 inh = inhibitors of human ADAM10; O14672; recombinant ADAM10, EDANS/DABCYL FRET peptide cleavage, 3 h; inhibition, % at 7 µM; 370,000 tested, 0.62% active;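 active = inhibition above a per-campaign cutoff equal to the mean of compounds falling between control-based bounds plus 3 SD, cut at about 20% in these data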;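 also: 0% = DMSO wells while the 100% control is not disclosed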
An asterisk follows results filed as active; i = inactive; . = no result shown.

SMILES	CaV13 FRET inh	NRP1-CendR mod	Arrestin-AP2 inh	ADAM17 inh	FAS TE block	ADAM10 inh
COc1ccc(NC(=O)N2CCCC(c3nc(-c4ccc(OC)cc4)no3)C2)cc1 (stereo not given)	-9	-5	5	3	9	8
CN(CCOC(=O)c1cc2ccccc2o1)C1CN(Cc2cn(Cc3ccccc3F)nn2)S(=O)(=O)C1 (stereo not given)	.	.	.	2	.	1
COc1ccc(S(=O)(=O)N(C)CC(=O)N2CCCCC2)cc1Cl	.	27*	8	3	-2	4
O=c1c2c(n3nnnc3n1Cc1ccc(Cl)cc1)-c1ccccc1CC21CCCC1	.	.	.	-4	.	-7
CC(C)(C)n1nc(-c2ccc(F)cc2)c2c(N)ncnc21	.	67*	-8	-6	-2	-6
O=C(/C(N=Nc1cccc([N+](=O)[O-])c1)=C(/O)c1ccc(Br)cc1)C(F)(F)F	.	9	.	.	64*	.
COc1cccc(NC(=O)CN(C)C(=O)C(CCSC)NC(=O)c2ccco2)c1 (stereo not given)	-2	18*	-4	-1	-11	-4
C[C@@H]1CN([C@@H](C)CO)C(=O)c2cc(NC(=O)Nc3cccc4ccccc34)ccc2O[C@@H](C)CCCCO[C@H]1CN(C)C(=O)c1ccccc1	-2	-7	.	-17	11	-66
Cc1ccc(NC2C(=O)NC(=O)NC2=O)cc1	-16	10	5	-4	4	-13
COc1ccc(OCCn2c(=N)n(CCO)c3ccccc32)cc1	.	-5	35	0	-9	0
COc1ccc(C(C)=O)cc1COC(=O)CCNS(=O)(=O)c1ccc(C(C)=O)cc1	-7	44*	10	-3	-2	-3
Cc1ccc(S(=O)(=O)N2CCOCC2)cc1C(=O)NCC1CCCCC1	-6	2	20	-3	-3	-17
CN(Cc1ccccc1)C(=O)c1cccc(NC(=O)Cc2ccc(NC(=O)C3CCN(C(=O)C4CCC4)CC3)cc2)c1	-10	0	8	-1	-7	-7
O=C(NCCCCO)c1c(-c2ccccc2)oc2c1C(OCCCCCO)CCC2 (stereo not given)	-9	1	.	-7	-10	-22
Cc1ccc(-c2cccc(C3CC=CC4C3C(=O)N(Cc3ccccc3)C4c3cc(C)ccc3F)c2)cc1 (stereo not given)	-5	30*	-1	0	19	-1
COc1ccc(NC(=O)c2cc(-c3ccc(F)cc3C)n[nH]2)cc1OC	-5	-4	.	4	0	-10
Cc1c(Br)cc(-c2nnco2)cc1Br	-10	21*	-10	-5	7	3
CC(=O)c1ccc(Nc2nc(N3CCOCC3)nc(N3CCOCC3)n2)cc1	-1	5	-12	0	-1	3
CCCC(=O)N1CCC1(C)C(=O)NS(=O)(=O)c1cccs1 (stereo not given)	-6	-79	.	-4	-4	-17
C=CCN1[C@@H](C)COc2cccc(N3CCCC3)c2S1(=O)=O	.	.	.	-1	.	-6
O=C(COC(=O)c1cc(S(=O)(=O)N2CCOCC2)ccc1Cl)Nc1ccc(Cl)cn1	-6	4	.	-1	3	-18
C[C@H]1CCC[C@]2(O[C@H](CCO)C[C@H](O)[C@H]2O)O1	-4	29*	0	-3	-11	-4
COc1ccc(C(=O)Oc2cc(N)n(S(=O)(=O)c3ccccc3)n2)cc1	97*	-4	-6	-1	1	-4
O=C(CNC(=O)c1nc[nH]c1C(=O)NCc1ccccc1)OCc1ccccc1	15	0	-4	1	19	5
COc1ccc(-c2cc(C(=O)OCC(=O)NC3CC3)c3ccccc3n2)cc1	-5	-2	4	-92	19	-312
SMILES	CaV13 FRET inh	NRP1-CendR mod	Arrestin-AP2 inh	ADAM17 inh	FAS TE block	ADAM10 inh
Cc1cn([C@H]2C[C@H](O)[C@@H](/C=C/C(=O)NCCN3CCOCC3)O2)c(=O)[nH]c1=O	-5	-5	.	-7	-10	-7
COc1cc(C)ccc1S(=O)(=O)NC(=O)C1(C)CCN1C(=O)c1ccc(C2CCCCC2)cc1 (stereo not given)	-6	-2	.	0	-12	0
CC(=O)c1cn(CC(=O)NCC2CCCO2)c2ccccc12 (stereo not given)	-5	20*	5	-1	-5	-4
CCOC(=O)C1(C)CCN1C(=O)c1ccccc1 (stereo not given)	-10	-2	.	-1	-7	-3
OC[C@@H]1CN(Cc2ccncc2)C[C@H](n2cnc3c(N4CCCC4)ncnc32)O1	-12	-1	.	-2	-1	-5
CC(c1ccccc1)n1cc(C(=O)N2CCCC2)nn1 (stereo not given)	.	.	.	0	.	-1
Cc1c(NC(=O)c2cnn3c(C(F)(F)F)cc(-c4ccco4)nc23)c(=O)n(-c2ccccc2)n1C	-1	23*	-2	-4	1	2
CC[C@H](C)[C@@H](COC=O)NC(=O)[C@H]1O[C@@H](n2ccc(N)nc2=O)[C@H](O)[C@@H]1O	-7	31*	.	-2	-7	1
Cc1ccccc1N/N=C/c1sc(=O)n(Cc2cccc(C(=O)O)c2)c1Cl	-6	-51	1	-2	-10	-5
O=C1c2c(O)cccc2C(C2OC(CO)[C@@H](O)[C@H](O)[C@H]2O)c2cc(CO)cc(O)c21 (stereo not given in full)	-11	37*	-7	-2	-13	1
N#CCC[C@H]1CC[C@]2(CCCN(C(=O)c3ccno3)C2)O1	.	.	.	-4	.	-9
Cc1cc2c(cc1C)-c1nnnn1C(N1CCCCC1)C(=O)N2 (stereo not given)	-14	21*	.	0	.	2
Cc1ccc(C)c(S(=O)(=O)N2CCN(C(=O)C3CCN(c4ncnc5sc(C)c(C)c45)CC3)CC2)c1	-6	-11	8	-1	29	3
CCCN1CCC(NC(=O)Nc2ccc(OC)c(OC)c2)CC1	-5	49*	-3	-2	-2	-7
CCCCn1nnnc1NCc1cccc(OC)c1OC	-7	23*	-2	0	-6	2
CCOc1ccc(CCNC(=O)CN(C)S(=O)(=O)c2cccc3nsnc23)cc1OCC	.	-5	-6	1	0	-3
CCOC(=O)c1ccc(NS(=O)(=O)c2cc(-c3nnnn3CC)ccc2OC)cc1	-3	7	0	1	8	4
Cc1cc(C=O)c(C)n1-c1ccc(N2CCCCC2)c([N+](=O)[O-])c1	.	41*	0	0	-18	8
CC(=O)N/N=C/c1cc(C(C)(C)C)cc(/C=N/NC(C)=O)c1O	-9	35*	1	-7	-13	-19
CCN1C(=O)[C@H]2[C@@H](c3ccc(-c4cccc(Cl)c4)c(OC)c3)N[C@@](Cc3ccccc3)(C(=O)OC)[C@H]2C1=O	-4	-13	-6	-3	47	-11
O=c1cc(CO)oc(C(Nc2ccccn2)c2ccccc2Cl)c1O (stereo not given)	-21	26*	6	0	-4	-2
CCOc1ccc2c(c1)OC1(CCC(C)C1)CC2=O (stereo not given)	-5	28*	9	-2	7	-8
